The values that follow come from PubChem BioAssay AID1381 (University of Pittsburgh Molecular Library Screening Center, 2008).

Out of some 220,000 compounds screened, about 1,000 (0.45%) were called active.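 Rule for the calls: active = plate z-score of nuclear minus cytoplasmic receptor signal below a set negative limit, without overly bright fluorescence or cell loss (cut at about -3.5 in these data, passing the limit was not always enough); inactive = the rest, inconclusive results apart.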 Many of the other results were omitted from the sample, so actives are more common in it than they were.

The assay is described as follows: inhibitors of GR-EGFP nuclear translocation, primary screen, dynein cargo transport inhibitor project, imaging, high-content, 3617.4 mouse cells (AID 1381). To be noted: stimulated with dexamethasone, 1 µM. The method in brief:
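Schedule: 48 h induction, then 1 h compound, then 30 min agonist, 37 °C. Buffer or medium: tetracycline-free induction medium containing charcoal-stripped FBS. Reagent: 1.0 µM final dexamethasone stimulus. Evaluation: nuclear versus cytoplasmic GR-EGFP signal, averaged per well. Signal: high-content fluorescence imaging after fixation.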

[1] abbreviates: measured here: cell count per field, at 20 µM.
Where [2] appears, read: measured here: cytoplasmic GR-EGFP intensity, at 20 µM, stronger effect = higher value.
Setting [3] is: measured here: nuclear GR-EGFP intensity, at 20 µM, stronger effect = lower value.
Setting [4] is: measured here: cell count per field, at 50 µM.
The mark [5] stands for this setting: measured here: cytoplasmic GR-EGFP intensity, at 50 µM, stronger effect = higher value.
The mark [6] stands for this setting: measured here: nuclear GR-EGFP intensity, at 50 µM, stronger effect = lower value.

As to `COc1ccc(NC(=O)c2cn(CCC#N)nc2-c2ccc([N+](=O)[O-])cc2)cc1`, the z-score runs as follows: (at 20 µM, stronger effect = lower value) -0.74 (inactive); under setting [1], 0.149; under setting [2], -0.33; under setting [3], -0.871.
Take `O=C1NC(=O)N(c2ccc(F)cc2)C(=O)/C1=C/c1ccc2c(c1)CCCN2Cc1ccccc1`: the z-score is, setting by setting: (at 20 µM, stronger effect = lower value) -0.735 (inactive); under setting [1], -0.42; under setting [2], 4.11; under setting [3], 0.344.
For `COc1cccc(N2C(=O)NC(=O)/C(=C\c3ccc([N+](=O)[O-])s3)C2=O)c1` the same measures were -6.53 (active), -0.425, 2.64 and -2.61.
As to `CCC(C)n1c(O)c(/C=N/Nc2nc3c(c(=O)n(C)c(=O)n3C)n2C)c(=O)[nH]c1=S` (stereo not given), the z-score runs as follows: (at 20 µM, stronger effect = lower value) -0.95 (inactive); under setting [1], 0.937; under setting [2], -0.21; under setting [3], -0.129.
Take `O=C1NC(=O)N(c2ccccc2)C(=O)/C1=C/c1ccc([N+](=O)[O-])s1`: the z-score was -5.82 (active) (at 20 µM, stronger effect = lower value); 0.268 under setting [1]; 2.42 under setting [2]; -2.58 under setting [3].
Taken in the same sequence, the figures for `Cc1cc(C=C2C(=O)NC(=O)NC2=O)c(C)n1-c1ccncc1` were 1.16 (inactive), -1.04, -0.229 and 0.621.
For `CCCC[N+]1(C)C2CC(OC(=O)C(CO)c3ccccc3)CC1C1OC12` (stereo not given) the same measures were -0.526 (inactive), 0.258, -0.759 and 0.0484.
For `CC(c1ccccc1)(c1ccccc1)c1ccncc1` the same measures were -0.152 (inactive), -0.267, -0.379 and -0.628.
Take `c1cc2c(cc1CCNC1CCCCCC1)OCO2`: the z-score runs as follows: (at 50 µM, stronger effect = lower value) 1.01 (inactive); under setting [4], 0.684; under setting [5], -0.246; under setting [6], 0.379.
As for `Cc1ccccc1N1C(=O)NC(=O)/C(=C\c2cc(C)n(C)c2C)C1=O`, the z-score (at 20 µM, stronger effect = lower value) was -0.127 (inactive); the z-score under setting [1] was determined as 0.901; the z-score under setting [2] was -0.306; the z-score under setting [3] was -0.135.
For `CN(C)CC1Oc2ccccc2OC1(O)c1ccccc1` (stereo not given), the z-score is, setting by setting: (at 20 µM, stronger effect = lower value) -6.23 (active); under setting [1], 1.09; under setting [2], 1.79; under setting [3], -2.55.
In the case of `Cc1c(C(=O)O)cccc1-n1c(C)cc(/C=C2\C(=O)NC(=O)N(c3ccc4c(c3)OCO4)C2=O)c1C`, the z-score runs as follows: (at 20 µM, stronger effect = lower value) -0.66 (inactive); under setting [1], 0.519; under setting [2], -0.101; under setting [3], -0.113.
Consider `CCN(CC)C(=O)c1ccc(NC(=O)c2cc(-n3cnnc3)ccc2Cl)cc1`, for which the z-score runs as follows: (at 50 µM, stronger effect = lower value) 1.07 (inactive); under setting [4], -0.204; under setting [5], -0.239; under setting [6], 0.487.
`Cc1cccc(N2C(=O)NC(=O)/C(=C\c3cnn(-c4ccccc4)c3)C2=O)c1`: the z-score reads like this: (at 20 µM, stronger effect = lower value) 0.124 (inactive); under setting [1], -0.649; under setting [2], -0.166; under setting [3], 0.444.
`OC1/C(=C/c2ccc(C(F)(F)F)cc2)N2CCC1CC2` (stereo not given): the z-score was -1.47 (inactive) (at 20 µM, stronger effect = lower value); 0.879 under setting [1]; -0.265 under setting [2]; -0.69 under setting [3].
